We go through six compounds from ChEMBL document CHEMBL3085721, “Nonhydrolyzable ATP analogues as selective inhibitors of human NPP1: a combined computational/experimental study” (J Med Chem, 2013).

Active and inactive are the calls of the source. The rule behind the calls is not given here.

As usually defined, the inhibition is the share of the control response that was lost under treatment.

The target of assay [1] is T1, Ectonucleotide pyrophosphatase/phosphodiesterase family member 3 (Homo sapiens) (UniProt O14638).
T1 sequence (whole entry): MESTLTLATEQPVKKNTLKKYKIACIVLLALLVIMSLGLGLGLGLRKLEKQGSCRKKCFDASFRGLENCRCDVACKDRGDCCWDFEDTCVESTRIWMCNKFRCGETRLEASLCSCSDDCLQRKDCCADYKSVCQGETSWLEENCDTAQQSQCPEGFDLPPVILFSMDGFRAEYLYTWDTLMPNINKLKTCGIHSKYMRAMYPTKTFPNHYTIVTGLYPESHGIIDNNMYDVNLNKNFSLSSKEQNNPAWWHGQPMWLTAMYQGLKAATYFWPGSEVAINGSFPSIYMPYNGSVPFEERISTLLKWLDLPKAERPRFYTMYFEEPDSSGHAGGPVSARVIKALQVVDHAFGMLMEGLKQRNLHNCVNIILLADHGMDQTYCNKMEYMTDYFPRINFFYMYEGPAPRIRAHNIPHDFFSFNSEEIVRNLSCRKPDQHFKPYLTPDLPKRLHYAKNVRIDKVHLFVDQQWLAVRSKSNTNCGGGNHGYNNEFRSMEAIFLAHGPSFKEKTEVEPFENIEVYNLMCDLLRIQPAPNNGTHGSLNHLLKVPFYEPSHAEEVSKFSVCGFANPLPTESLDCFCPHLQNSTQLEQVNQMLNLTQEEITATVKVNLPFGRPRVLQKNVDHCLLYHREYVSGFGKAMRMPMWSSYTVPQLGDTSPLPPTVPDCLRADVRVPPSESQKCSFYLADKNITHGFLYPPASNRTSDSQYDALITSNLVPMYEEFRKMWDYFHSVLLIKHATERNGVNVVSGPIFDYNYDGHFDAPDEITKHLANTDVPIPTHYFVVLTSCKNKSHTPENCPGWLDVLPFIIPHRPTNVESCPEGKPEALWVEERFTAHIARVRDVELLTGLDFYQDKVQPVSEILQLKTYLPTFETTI
Kind of assay: Inhibition of NPP3 in human HTB-85 cells assessed as production of p-nitrophenol using pnp-TMP at 100 uM measured after 20 mins by spectrophotometry. The class given is cell-based. An outline of the steps: (§1)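 Intact osteocarcinoma HTB85 (SaOS-2) cells in 24-well plates, 0.5 mL incubation mixture, analogue and pnp-TMP each at 100 μM. After 20 min an aliquot was read for p-nitrophenol at 410 nm. Substrate alone set as 100%. Mean ± SD of three experiments in triplicate.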

Assay [2] concerns the target T2, Ectonucleotide pyrophosphatase/phosphodiesterase family member 1 (Homo sapiens, UniProt P22413).
T2 sequence (P22413 whole entry): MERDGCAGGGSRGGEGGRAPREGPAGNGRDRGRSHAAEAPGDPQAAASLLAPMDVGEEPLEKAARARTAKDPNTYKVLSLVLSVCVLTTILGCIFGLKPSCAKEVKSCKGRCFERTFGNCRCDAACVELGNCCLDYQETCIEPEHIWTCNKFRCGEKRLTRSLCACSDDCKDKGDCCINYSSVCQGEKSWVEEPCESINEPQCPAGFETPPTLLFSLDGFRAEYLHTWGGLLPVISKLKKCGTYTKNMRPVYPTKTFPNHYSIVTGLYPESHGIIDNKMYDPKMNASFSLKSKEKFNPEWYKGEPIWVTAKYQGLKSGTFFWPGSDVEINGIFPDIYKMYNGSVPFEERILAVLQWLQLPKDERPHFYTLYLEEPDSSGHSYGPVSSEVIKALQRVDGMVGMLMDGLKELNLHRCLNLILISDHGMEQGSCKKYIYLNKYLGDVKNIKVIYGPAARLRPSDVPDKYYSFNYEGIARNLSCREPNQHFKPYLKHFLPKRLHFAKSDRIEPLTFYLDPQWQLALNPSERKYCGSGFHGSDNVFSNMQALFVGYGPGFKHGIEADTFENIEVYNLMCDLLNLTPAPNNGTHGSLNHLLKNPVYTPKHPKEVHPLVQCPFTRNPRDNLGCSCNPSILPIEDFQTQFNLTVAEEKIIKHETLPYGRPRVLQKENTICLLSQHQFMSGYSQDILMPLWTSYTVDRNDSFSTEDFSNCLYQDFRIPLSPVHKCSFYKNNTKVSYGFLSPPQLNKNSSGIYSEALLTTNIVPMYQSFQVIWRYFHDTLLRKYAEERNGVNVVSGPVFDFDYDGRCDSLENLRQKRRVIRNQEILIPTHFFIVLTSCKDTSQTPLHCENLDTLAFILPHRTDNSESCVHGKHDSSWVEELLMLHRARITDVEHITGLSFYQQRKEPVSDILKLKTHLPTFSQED
Kind of assay: Mixed type inhibition of human NPP1 expressed in COS7 cells assessed as production of p-nitrophenol using pnp-TMP as the substrate preincubated for 3 mins before substrate addition measured after 15 mins by Dixon/Cornish Bowden method. Type of assay: cell-based, COS-7. To be noted: read-out: Ki(app). The method in brief: (§2)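 Crude protein extract from COS-7 cells transiently transfected with human NPP1 (sonicated, debris cleared at 300g), preincubated 3 min at 37 °C with inhibitor (0, 25, 50, 100 μM) in 1 mM CaCl2, 140 mM NaCl, 5 mM KCl, 50 mM Tris pH 8.5. pnp-TMP (25, 50, 100 μM) added; p-nitrophenol read at 410 nm after 15 min. Ki,app and inhibition type from Dixon and Cornish-Bowden plots, three independent experiments.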

Assay [3] has as its target T3, Ectonucleotide pyrophosphatase/phosphodiesterase family member 1 (Homo sapiens) (UniProt P22413).
T3 sequence (whole entry): T2 sequence (P22413 whole entry)
Kind of assay: Competitive inhibition of human NPP1 expressed in COS7 cells assessed as production of p-nitrophenol using pnp-TMP as the substrate preincubated at 25 to 100 uM for 3 mins before substrate addition measured after 15 mins by Dixon/Cornish Bowden method. Type of assay: cell-based. The settings on record: COS-7. An outline of the steps: as §2

The target in assay [4] is T3, Ectonucleotide pyrophosphatase/phosphodiesterase family member 1 (Homo sapiens). Kind of assay: Inhibition of human NPP1 expressed in COS7 cells assessed as production of p-nitrophenol using pnp-TMP as the substrate preincubated at 100 uM for 3 mins before substrate addition measured after 15 mins […]. The settings on record: COS-7. The class given is cell-based. The method in brief:
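Crude extracts of COS-7 cells transiently transfected with human NPP1 or NPP3, preincubated 3 min at 37 °C in 1 mM CaCl2, 140 mM NaCl, 5 mM KCl, 50 mM Tris pH 8.5 with analogue at 100 μM. Reaction started with 100 μM pnp-TMP; p-nitrophenol at 410 nm after 15 min. Activity without analogue set as 100%. Mean ± SD of 3−6 experiments in triplicate.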

The target is the same in assay [5]. Kind of assay: Inhibition of NPP1 in human HTB-85 cells assessed as production of p-nitrophenol using pnp-TMP at 100 uM measured after 20 mins by spectrophotometry. The class given is cell-based. An outline of the steps: as §1
Assay [6] concerns the target T4, Ectonucleoside triphosphate diphosphohydrolase 1 (Homo sapiens) (UniProt P49961).
T4 sequence (whole entry): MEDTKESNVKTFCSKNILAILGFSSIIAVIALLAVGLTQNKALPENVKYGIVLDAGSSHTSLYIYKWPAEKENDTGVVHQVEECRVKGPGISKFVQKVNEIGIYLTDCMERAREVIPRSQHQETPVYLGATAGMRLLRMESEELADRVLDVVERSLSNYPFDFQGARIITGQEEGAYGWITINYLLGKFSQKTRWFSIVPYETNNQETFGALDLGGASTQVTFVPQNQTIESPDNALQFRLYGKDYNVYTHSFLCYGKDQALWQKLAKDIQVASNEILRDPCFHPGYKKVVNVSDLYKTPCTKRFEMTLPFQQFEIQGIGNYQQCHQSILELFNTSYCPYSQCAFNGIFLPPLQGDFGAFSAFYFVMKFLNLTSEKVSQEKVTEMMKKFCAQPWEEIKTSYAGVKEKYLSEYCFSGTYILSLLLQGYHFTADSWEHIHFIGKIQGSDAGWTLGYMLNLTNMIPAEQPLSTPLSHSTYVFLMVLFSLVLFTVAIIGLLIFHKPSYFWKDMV
Kind of assay: Inhibition of human NTPDase1 assessed as amount of inorganic phosphate released using ATP as the substrate preincubated at 100 uM for 3 mins before substrate addition after 15 mins by malachite green reagent method. The method in brief:
(§3)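 Crude extracts of COS-7 cells transiently transfected with human NTPDase1, -2, -3 or -8, preincubated 3 min at 37 °C in Tris-Ringer medium pH 7.4 with analogue (final 100 μM). Started with 100 μM ATP, stopped after 15 min with malachite green; released Pi read at 630 nm. ATP alone set as 100%. Mean ± SD of 3−6 experiments in triplicate.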

Assay [7] has as its target T5, Ectonucleoside triphosphate diphosphohydrolase 8 (Homo sapiens) (UniProt Q5MY95).
T5 sequence (whole entry): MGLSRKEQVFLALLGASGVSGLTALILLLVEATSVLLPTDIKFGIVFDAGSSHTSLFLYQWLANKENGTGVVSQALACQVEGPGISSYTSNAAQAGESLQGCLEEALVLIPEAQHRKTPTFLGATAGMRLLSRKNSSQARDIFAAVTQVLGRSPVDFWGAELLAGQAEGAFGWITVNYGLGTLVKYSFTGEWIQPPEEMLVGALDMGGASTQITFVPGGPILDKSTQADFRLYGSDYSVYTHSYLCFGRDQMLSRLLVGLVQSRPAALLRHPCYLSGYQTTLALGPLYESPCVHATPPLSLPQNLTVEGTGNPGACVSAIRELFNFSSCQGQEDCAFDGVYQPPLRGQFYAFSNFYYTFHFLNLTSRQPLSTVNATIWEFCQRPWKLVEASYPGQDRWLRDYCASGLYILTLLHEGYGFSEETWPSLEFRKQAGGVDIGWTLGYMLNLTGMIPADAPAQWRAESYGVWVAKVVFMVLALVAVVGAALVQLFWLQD
Kind of assay: Inhibition of human NTPDase8 assessed as amount of inorganic phosphate released using ATP as the substrate preincubated at 100 uM for 3 mins before substrate addition after 15 mins by malachite green reagent method. The method in brief: as §3

The target in assay [8] is T6, Ectonucleoside triphosphate diphosphohydrolase 3 (Homo sapiens) (UniProt O75355).
T6 sequence (whole entry): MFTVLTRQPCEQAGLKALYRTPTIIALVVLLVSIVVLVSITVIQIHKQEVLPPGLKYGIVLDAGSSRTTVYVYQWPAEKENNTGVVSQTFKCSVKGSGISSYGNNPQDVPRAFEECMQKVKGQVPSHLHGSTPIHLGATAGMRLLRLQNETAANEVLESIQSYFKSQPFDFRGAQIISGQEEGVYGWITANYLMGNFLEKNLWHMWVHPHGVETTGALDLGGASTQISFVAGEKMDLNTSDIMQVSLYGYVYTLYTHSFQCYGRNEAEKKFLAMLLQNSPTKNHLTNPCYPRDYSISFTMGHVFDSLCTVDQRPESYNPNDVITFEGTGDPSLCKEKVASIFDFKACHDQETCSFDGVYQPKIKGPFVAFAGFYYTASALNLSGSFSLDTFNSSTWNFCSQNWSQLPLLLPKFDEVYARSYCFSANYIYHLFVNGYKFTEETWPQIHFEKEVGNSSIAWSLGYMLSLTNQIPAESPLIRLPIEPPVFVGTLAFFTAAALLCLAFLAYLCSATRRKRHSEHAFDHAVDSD
Kind of assay: Inhibition of human NTPDase3 assessed as amount of inorganic phosphate released using ATP as the substrate preincubated at 100 uM for 3 mins before substrate addition after 15 mins by malachite green reagent method. An outline of the steps:
as §3

The target of assay [9] is T7, Ectonucleoside triphosphate diphosphohydrolase 2 (Homo sapiens) (UniProt Q9Y5L3).
T7 sequence (whole entry): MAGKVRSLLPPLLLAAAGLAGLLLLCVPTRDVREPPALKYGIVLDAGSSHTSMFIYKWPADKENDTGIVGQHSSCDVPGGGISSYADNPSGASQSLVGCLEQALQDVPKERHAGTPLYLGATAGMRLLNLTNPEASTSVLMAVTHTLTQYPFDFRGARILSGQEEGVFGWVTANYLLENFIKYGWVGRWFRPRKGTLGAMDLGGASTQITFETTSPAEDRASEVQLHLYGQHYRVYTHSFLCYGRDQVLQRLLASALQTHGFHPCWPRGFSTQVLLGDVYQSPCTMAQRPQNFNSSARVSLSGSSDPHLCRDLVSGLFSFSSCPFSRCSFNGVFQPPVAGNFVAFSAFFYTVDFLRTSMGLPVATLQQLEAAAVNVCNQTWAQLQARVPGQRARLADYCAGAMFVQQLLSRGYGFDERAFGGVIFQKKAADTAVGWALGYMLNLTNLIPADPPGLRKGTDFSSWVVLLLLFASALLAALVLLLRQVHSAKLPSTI
Kind of assay: Inhibition of human NTPDase2 assessed as amount of inorganic phosphate released using ATP as the substrate preincubated at 100 uM for 3 mins before substrate addition after 15 mins by malachite green reagent method. An outline of the steps: as §3

Turning to `CSc1nc(N)c2ncn([C@@H]3O[C@H](COP(=O)(O)OP(=O)(O)C(F)(F)P(=O)(O)O)[C@@H](O)[C@H]3O)c2n1`, the results for the inhibition in assay [1], in [4] and in assay [5] were 41%, 90% and 41%, respectively. Moreover, in assay [2], the Ki was 37 µM. For the same compound, in assay [3], the inhibition result is “Active”.

Regarding `B[P@@](=O)(OC[C@H]1O[C@@H](n2cnc3c(N)nc(SC)nc32)[C@H](O)[C@@H]1O)OP(=O)(O)CP(=O)(O)O`, the inhibition was less than 18% in assay [6]; less than 18% in [7]; less than 18% in [8]; less than 18% in assay [9]; 80% in assay [4].

With `B[P@](=O)(OC[C@H]1O[C@@H](n2cnc3c(N)nc(SC)nc32)[C@H](O)[C@@H]1O)OP(=O)(O)C(F)(F)P(=O)(O)O`, the inhibition in assay [1] is 41%; in [7], 30%; in [8], 50%; in [4] it was 90%; in assay [5], 41%.

On to `B[P@](=O)(OC[C@H]1O[C@@H](n2cnc3c(N)nc(SC)nc32)[C@H](O)[C@@H]1O)OP(=O)(O)C(Cl)(Cl)P(=O)(O)O`, for which the inhibition turned out to be 41% in [1], 90% in assay [4] and 41% in assay [5].

Consider `B[P@@](=O)(OC[C@H]1O[C@@H](n2cnc3c(N)nc(SC)nc32)[C@H](O)[C@@H]1O)OP(=O)(O)C(Cl)(Cl)P(=O)(O)O`, for which the inhibition in [6] worked out at 50%; in assay [1], 90%; in assay [8], 50%; in assay [4], 90%; in [5] it was 90%.

Regarding `CSc1nc(N)c2ncn([C@@H]3O[C@H](COP(=O)(O)OP(=O)(O)CP(=O)(O)O)[C@@H](O)[C@H]3O)c2n1`, the inhibition was less than 18% in assay [6]; less than 18% in assay [7]; less than 18% in assay [8]; less than 18% in [9]; 66% in assay [4].
